How the values were obtained:
[1] = target: ABCB1 (P-glycoprotein) (Homo sapiens, UniProt P08183); test: Inhibition of human ABCB1 expressed in mouse L5178 cells assessed as increase in rhodamine-123 accumulation at 2 uM after 10 mins by flow cytometric analysis relative to control; type: cell-based; conditions: mouse L5178 cells expressing human ABCB1, probe rhodamine-123
Procedure, shortened: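 Cells at 2 × 10^6/mL were preincubated 10 min with compound. Rhodamine 123 then added to 5.2 µM final, 20 min at 37 °C. Cells washed twice in PBS, resuspended and read by flow cytometry. Percent inhibition was scaled between MDR-cell accumulation (0%) and parental L5178 accumulation (100%). Controls: 100 nM tariquidar (positive) and 2% DMSO (negative).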

[2] = Synergistic cytotoxicity against mouse L5178 cells expressing human ABCB1 assessed as combination index at ED75 using 1.875:1 test compound to doxorubicin ratio after 48 hrs by MTT-based checkerboard microplate method; type: functional
Procedure, shortened: (§1)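 Checkerboard microplate combinations of compound with doxorubicin at constant molar ratios. 5 × 10^4 cells/well in McCoy's 5A, 48 h at 37°C, 5% CO2. MTT added to 0.5 mg/mL final for 4 h, SDS/HCl overnight, OD read at 540 and 630 nm. Combination indices derived per ratio for 50%, 75% and 90% growth inhibition by median-effect analysis.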

[3] = Synergistic cytotoxicity against mouse L5178 cells assessed as combination index at ED50 using 150:1 test compound to doxorubicin ratio after 48 hrs by MTT-based checkerboard microplate method; type: functional; procedure, shortened: as §1
[4] = Synergistic cytotoxicity against mouse L5178 cells expressing human ABCB1 assessed as combination index at ED50 using 1.875:1 test compound to doxorubicin ratio after 48 hrs by MTT-based checkerboard microplate method; type: functional; procedure, shortened: as §1
[5] = Synergistic cytotoxicity against mouse L5178 cells assessed as combination index at ED90 using 300:1 test compound to doxorubicin ratio after 48 hrs by MTT-based checkerboard microplate method; type: functional; procedure, shortened: as §1
[6] = Synergistic cytotoxicity against mouse L5178 cells assessed as combination index at ED75 using 300:1 test compound to doxorubicin ratio after 48 hrs by MTT-based checkerboard microplate method; type: functional; procedure, shortened: as §1
[7] = Synergistic cytotoxicity against mouse L5178 cells expressing human ABCB1 assessed as combination index at ED90 using 1.875:1 test compound to doxorubicin ratio after 48 hrs by MTT-based checkerboard microplate method; type: functional; procedure, shortened: as §1
[8] = tested on: SiHa; test: Antiproliferative activity against human SiHa cells after 72 hrs by MTT assay; type: functional, cell-based
Procedure, shortened: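 Cells grown in MEM with 10% FCS, 1% non-essential amino acids and 1% penicillin-streptomycin. Seeded at 5000 cells/well, exposed to 0.1–30.0 µM compound for 72 h. MTT (5 mg/ml solution) was then added for 4 h, formazan dissolved in DMSO, and absorbance read at 545 nm. Cisplatin served as positive control. IC50 came from sigmoidal dose–response fits (log inhibitor vs normalized response, variable slope).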

[9] = Synergistic cytotoxicity against mouse L5178 cells assessed as combination index at ED50 using 300:1 test compound to doxorubicin ratio after 48 hrs by MTT-based checkerboard microplate method; type: functional; procedure, shortened: as §1
[10] = Synergistic cytotoxicity against mouse L5178 cells expressing human ABCB1 assessed as combination index at ED75 using 7.5:1 test compound to doxorubicin ratio after 48 hrs by MTT-based checkerboard microplate method; type: functional; procedure, shortened: as §1
[11] = Synergistic cytotoxicity against mouse L5178 cells assessed as combination index at ED75 using 150:1 test compound to doxorubicin ratio after 48 hrs by MTT-based checkerboard microplate method; type: functional; procedure, shortened: as §1
[12] = Synergistic cytotoxicity against mouse L5178 cells assessed as combination index at ED90 using 37.5:1 test compound to doxorubicin ratio after 48 hrs by MTT-based checkerboard microplate method; type: functional; procedure, shortened: as §1
[13] = Synergistic cytotoxicity against mouse L5178 cells assessed as combination index at ED75 using 18.75:1 test compound to doxorubicin ratio after 48 hrs by MTT-based checkerboard microplate method; type: functional; procedure, shortened: as §1
[14] = Synergistic cytotoxicity against mouse L5178 cells assessed as combination index at ED90 using 18.75:1 test compound to doxorubicin ratio after 48 hrs by MTT-based checkerboard microplate method; type: functional; procedure, shortened: as §1
[15] = Synergistic cytotoxicity against mouse L5178 cells expressing human ABCB1 assessed as combination index at ED75 using 60:1 test compound to doxorubicin ratio after 48 hrs by MTT-based checkerboard microplate method; type: functional; procedure, shortened: as §1
[16] = Synergistic cytotoxicity against mouse L5178 cells assessed as combination index at ED50 using 18.75:1 test compound to doxorubicin ratio after 48 hrs by MTT-based checkerboard microplate method; type: functional; procedure, shortened: as §1

ABCB1 (P-glycoprotein), sequence (P08183 whole entry): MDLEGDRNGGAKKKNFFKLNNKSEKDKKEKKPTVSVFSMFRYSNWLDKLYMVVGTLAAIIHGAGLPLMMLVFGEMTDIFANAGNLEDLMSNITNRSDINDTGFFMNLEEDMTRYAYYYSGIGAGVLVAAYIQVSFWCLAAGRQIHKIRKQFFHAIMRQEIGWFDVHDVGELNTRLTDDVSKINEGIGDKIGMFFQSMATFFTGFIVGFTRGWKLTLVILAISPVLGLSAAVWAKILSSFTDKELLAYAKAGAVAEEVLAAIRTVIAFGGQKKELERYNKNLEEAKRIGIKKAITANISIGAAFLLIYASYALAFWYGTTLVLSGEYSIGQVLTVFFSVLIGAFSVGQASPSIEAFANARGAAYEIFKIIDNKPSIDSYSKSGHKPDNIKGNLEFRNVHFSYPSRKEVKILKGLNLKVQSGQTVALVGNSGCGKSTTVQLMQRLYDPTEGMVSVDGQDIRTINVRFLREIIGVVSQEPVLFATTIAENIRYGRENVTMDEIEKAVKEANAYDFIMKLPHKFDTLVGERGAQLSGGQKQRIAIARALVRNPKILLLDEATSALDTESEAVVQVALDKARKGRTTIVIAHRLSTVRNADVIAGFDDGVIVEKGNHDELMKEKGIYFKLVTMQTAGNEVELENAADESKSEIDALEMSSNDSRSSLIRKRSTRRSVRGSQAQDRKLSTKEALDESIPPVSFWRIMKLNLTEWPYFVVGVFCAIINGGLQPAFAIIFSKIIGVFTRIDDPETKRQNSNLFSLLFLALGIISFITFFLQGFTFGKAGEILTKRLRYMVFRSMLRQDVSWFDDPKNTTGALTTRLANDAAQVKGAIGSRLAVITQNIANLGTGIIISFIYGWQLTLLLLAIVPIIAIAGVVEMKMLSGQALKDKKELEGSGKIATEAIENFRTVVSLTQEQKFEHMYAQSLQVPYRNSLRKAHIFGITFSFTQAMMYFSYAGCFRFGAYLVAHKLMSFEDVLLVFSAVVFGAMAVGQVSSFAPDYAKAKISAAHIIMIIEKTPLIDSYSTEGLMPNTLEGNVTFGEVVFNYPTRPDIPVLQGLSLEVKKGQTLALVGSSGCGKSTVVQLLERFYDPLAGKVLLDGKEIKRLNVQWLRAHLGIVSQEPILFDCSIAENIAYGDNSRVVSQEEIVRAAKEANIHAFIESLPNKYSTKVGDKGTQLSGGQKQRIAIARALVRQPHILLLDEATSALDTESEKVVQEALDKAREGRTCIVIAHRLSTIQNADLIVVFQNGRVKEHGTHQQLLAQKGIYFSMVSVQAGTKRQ

Structure (SMILES) | inhibition at 10 min, 2 µM [1] [%] | CI [2] | CI [3] | CI [4] | CI [5] | CI [6] | CI [7] | IC50 [8] [µM] | CI [9] | CI [10] | CI [11] | CI [12] | CI [13] | CI [14] | CI [15] | CI [16]
CCO/N=C1/C=C2[C@H](CC[C@]3(C)[C@@H]([C@@]4(C)OC(C)(C)O[C@@H]4CCC(C)(C)O)CC[C@@]23O)[C@@]2(C)C[C@@H]3OC(C)(C)O[C@@H]3C[C@@H]12 | 19 | 0.17 | 0.18 | 0.36 | 0.98 | 0.88 | 0.1 | > 30 | 0.8 | 0.16 | 0.67 | 0.45 |  |  |  | 
C=CCO/N=C1/C=C2[C@H](CC[C@]3(C)[C@@H]([C@@]4(C)OC(C)(C)O[C@@H]4CCC(C)(C)O)CC[C@@]23O)[C@@]2(C)C[C@@H]3OC(C)(C)O[C@@H]3C[C@@H]12 | 24.2 |  | 0.17 |  | 1.55 | 1.18 |  | > 30 | 0.93 | 0.19 | 0.99 | 1.2 | 1.13 | 1.25 | 0.32 | 1.05
CO/N=C1/C=C2C3=CC[C@H]([C@@]4(C)OC(C)(C)O[C@@H]4CCC(C)(C)O)[C@@]3(C)CC[C@@H]2[C@@]2(C)C[C@@H]3OC(C)(C)O[C@@H]3C[C@@H]12 | 33.4 |  | 0.18 |  | 0.87 | 0.83 |  | > 30 | 0.85 | 0.16 | 0.67 | 0.31 |  |  | 0.34 | 
CC(C)(O)CC[C@H]1OC(C)(C)O[C@]1(C)[C@H]1CC=C2C3=C/C(=N\OC(C)(C)C)[C@@H]4C[C@H]5OC(C)(C)O[C@H]5C[C@]4(C)[C@H]3CC[C@@]21C | 67.5 |  | 0.28 |  | 1.02 | 0.87 |  | 14.2 | 0.77 | 0.24 | 0.85 | 0.64 |  |  | 0.57 | 
CC(C)(O)CC[C@H]1OC(C)(C)O[C@]1(C)[C@H]1CC=C2C3=C/C(=N/OC(C)(C)C)[C@@H]4C[C@H]5OC(C)(C)O[C@H]5C[C@]4(C)[C@H]3CC[C@@]21C | 59 |  | 0.34 |  | 1.07 | 1.06 |  | 8.14 | 1.05 | 0.26 | 0.63 | 0.66 |  |  | 0.5 | 

Further lines, with some results ahead:

inhibition at 10 min, 2 µM [1] [%] | Structure (SMILES) | CI [2] | CI [3] | CI [4] | CI [5] | CI [6] | CI [7] | IC50 [8] [µM] | CI [9] | CI [10] | CI [11] | CI [12] | CI [13] | CI [14] | CI [15] | CI [16]
56.4 | CCO/N=C1/C=C2C3=CC[C@H]([C@@]4(C)OC(C)(C)O[C@@H]4CCC(C)(C)O)[C@@]3(C)CC[C@@H]2[C@@]2(C)C[C@@H]3OC(C)(C)O[C@@H]3C[C@@H]12 |  | 0.21 |  | 0.74 | 0.66 |  | > 30 | 0.59 | 0.14 | 0.48 | 0.6 |  |  | 0.36 | 
61.1 | C=CCO/N=C1/C=C2C3=CC[C@H]([C@@]4(C)OC(C)(C)O[C@@H]4CCC(C)(C)O)[C@@]3(C)CC[C@@H]2[C@@]2(C)C[C@@H]3OC(C)(C)O[C@@H]3C[C@@H]12 |  | 0.24 |  | 1.07 | 0.88 |  | > 30 | 0.73 | 0.17 | 0.63 | 0.47 |  |  | 0.39 | 
